Reference: BindingDB's records for doi:10.1021/jm001079l (Umr 8525 Cnrs - Universit&#233, 2001)

What follows are compounds tested against Trypanothione reductase (Trypanosoma cruzi, UniProt P28593) (assay: Inhibitory activity against Trypanosoma cruzi trypanothione disulfide reductase, assay in presence of 57 uM T(S)2.).
Summary of the method: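 Assay contained 250 µM NADPH, 57 µM T(S)₂, inhibitor at 0.3–50 µM and 1% DMSO final. Started with enzyme; NADPH loss followed at 340 nm. IC50 in duplicate.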

Trypanothione reductase, sequence (P28593 whole entry): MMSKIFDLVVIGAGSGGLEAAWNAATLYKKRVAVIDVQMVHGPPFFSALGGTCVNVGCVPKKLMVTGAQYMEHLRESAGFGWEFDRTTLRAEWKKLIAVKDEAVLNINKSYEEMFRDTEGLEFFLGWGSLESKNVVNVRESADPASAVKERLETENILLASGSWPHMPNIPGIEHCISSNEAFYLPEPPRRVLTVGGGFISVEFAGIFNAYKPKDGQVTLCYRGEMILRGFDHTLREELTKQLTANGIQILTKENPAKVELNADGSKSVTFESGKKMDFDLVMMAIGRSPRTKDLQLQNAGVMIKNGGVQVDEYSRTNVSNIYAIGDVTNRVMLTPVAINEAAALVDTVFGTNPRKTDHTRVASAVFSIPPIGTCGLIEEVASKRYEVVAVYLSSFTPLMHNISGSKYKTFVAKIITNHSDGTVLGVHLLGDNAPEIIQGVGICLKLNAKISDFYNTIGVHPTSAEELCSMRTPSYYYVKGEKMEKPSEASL

IC50 | Compound
> 50 µM | Cc1c(C=CC(=O)O)c(O)c2c(O)cccc2c1O [3-(8-Hydroxy-3-methyl-1,4-dioxo-1,4-dihydro-naphthalen-2-yl)-propionic acid]
11 µM | CN1CCN(CCCNC(=O)CC=Cc2c(CCCC(=O)NCCCN3CCN(C)CC3)c(O)c3cccc(O)c3c2O)CC1 [4-(5-Hydroxy-3-{3-[3-(4-methyl-piperazin-1-yl)-propylcarbamoyl]-propyl}-1,4-dioxo-1,4-dihydro-naphthalen-2-yl)-N-[3-(4-methyl-piperazin-1-yl)-propyl]-butyramide]
2.9 µM | Cc1c(C=CC(=O)NCCCCNCCCNC(=O)C=Cc2c(C)c(O)c3cccc(O)c3c2O)c(O)c2c(O)cccc2c1O [3-(8-Hydroxy-3-methyl-1,4-dioxo-1,4-dihydro-naphthalen-2-yl)-N-(4-{3-[3-(8-hydroxy-3-methyl-1,4-dioxo-1,4-dihydro-naphthalen-2-yl)-propionylamino]-propylamino}-butyl)-propionamide]
> 50 µM | Cc1c(CC=NC(=O)OC(C)(C)C)c(O)c2ccccc2c1O [[2-(3-Methyl-1,4-dioxo-1,4-dihydro-naphthalen-2-yl)-ethyl]-carbamic acid tert-butyl ester]
2.3 µM | Cc1c(C=CCC(=O)NCCCN2CCN(CCCNC(=O)CC=Cc3c(C)c(O)c4cccc(O)c4c3O)CC2)c(O)c2c(O)cccc2c1O [4-(8-Hydroxy-3-methyl-1,4-dioxo-1,4-dihydro-naphthalen-2-yl)-N-[3-(4-{3-[4-(8-hydroxy-3-methyl-1,4-dioxo-1,4-dihydro-naphthalen-2-yl)-butyrylamino]-propyl}-piperazin-1-yl)-propyl]-butyramide]
> 57 µM | Cc1c(N=CCCN2CCN(C)CC2)c(O)c2c(O)cccc2c1O [5-Hydroxy-2-methyl-3-[3-(4-methyl-piperazin-1-yl)-propylamino]-[1,4]naphthoquinone]
> 50 µM | O=C(O)CCCC=Cc1c(CCCCCC(=O)O)c(O)c2ccccc2c1O [6-[3-(5-Carboxy-pentyl)-1,4-dioxo-1,4-dihydro-naphthalen-2-yl]-hexanoic acid]
11 µM | Cc1c(C=CCC(=O)NCCCNCCCNC(=O)CC=Cc2c(C)c(O)c3ccccc3c2O)c(O)c2ccccc2c1O [4-(3-Methyl-1,4-dioxo-1,4-dihydro-naphthalen-2-yl)-N-(3-{3-[4-(3-methyl-1,4-dioxo-1,4-dihydro-naphthalen-2-yl)-butyrylamino]-propylamino}-propyl)-butyramide]
28 µM | Cc1c(N=CCCNCCCCNCCCN)c(O)c2ccccc2c1O [2-{3-[4-(3-Amino-propylamino)-butylamino]-propylamino}-3-methyl-[1,4]naphthoquinone]
28 µM | Cc1c(N=CCCNCCCCNCCCN)c(O)c2c(O)cccc2c1O
> 57 µM | Cc1c(N=CCCC=Nc2c(C)c(O)c3ccccc3c2O)c(O)c2ccccc2c1O [2-methyl-3-[4-(3-methyl-1,4-dioxo-1,4-dihydro-2-naphthalenylamino)butylamino]-1,4-dihydro-1,4-naphthalenedione]
> 57 µM | Cc1c(N=CCCN2CCN(C)CC2)c(O)c2ccccc2c1O [2-Methyl-3-[3-(4-methyl-piperazin-1-yl)-propylamino]-[1,4]naphthoquinone]
> 50 µM | CN1CCN(CCCNC(=O)C=Cc2c(CCC(=O)NCCCN3CCN(C)CC3)c(O)c3cccc(O)c3c2O)CC1 [3-(8-Hydroxy-3-{2-[3-(4-methyl-piperazin-1-yl)-propylcarbamoyl]-ethyl}-1,4-dioxo-1,4-dihydro-naphthalen-2-yl)-N-[3-(4-methyl-piperazin-1-yl)-propyl]-propionamide]
> 25 µM | Cc1c(C=CCNC(=O)OC(C)(C)C)c(O)c2c(O)cccc2c1O [[3-(8-Hydroxy-3-methyl-1,4-dioxo-1,4-dihydro-naphthalen-2-yl)-propyl]-carbamic acid tert-butyl ester]
> 57 µM | Cc1c(N=CCCCN)c(O)c2ccccc2c1O [2-(4-Amino-butylamino)-3-methyl-[1,4]naphthoquinone]
> 25 µM | Cc1c(CC=NC(=O)OC(C)(C)C)c(O)c2c(O)cccc2c1O [[2-(8-Hydroxy-3-methyl-1,4-dioxo-1,4-dihydro-naphthalen-2-yl)-ethyl]-carbamic acid tert-butyl ester]
> 57 µM | Cc1c(N=CCCCN)c(O)c2c(O)cccc2c1O [3-(4-Amino-butylamino)-5-hydroxy-2-methyl-[1,4]naphthoquinone]
> 50 µM | Cc1c(C=CCC(=O)O)c(O)c2c(O)cccc2c1O [4-(8-Hydroxy-3-methyl-1,4-dioxo-1,4-dihydro-naphthalen-2-yl)-butyric acid]
